Values after ≈ are worked out from the molar mass of the structure shown.

Common to all, as to assay type: functional
Test [1] has as its system Candida albicans. Put plainly: Antimicrobial activity against Candida albicans SC5314 after 24 hrs by broth macrodilution method. Particulars: SC5314, 24 h. The procedure, abridged:
(§1)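 MICs were determined by standard broth macrodilution following the NCCLS M27-A yeast reference method, with readings at 24 h and 48 h. Strains were parental SC5314 and P5, a petite mutant with uncoupled oxidative phosphorylation recovered from SC5314 after serial passage through mouse spleens.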

Test [2] relates to Candida albicans. Put plainly: Antimicrobial activity against Candida albicans P5 after 24 hrs by broth macrodilution method. The settings on record: P5, 24 h. The procedure, abridged: as §1
The test system of test [3] is Candida albicans. Put plainly: Antimicrobial activity against Candida albicans SC5314 after 48 hrs by broth macrodilution method. The settings on record: SC5314, 48 h. The procedure, abridged:
as §1

Test [4] deals with Candida albicans. The test is described as follows: Antimicrobial activity against Candida albicans P5 after 48 hrs by broth macrodilution method. The settings on record: P5, 48 h. The procedure, abridged: as §1
The test system of test [5] is Candida albicans. Put plainly: Ratio of MIC for Candida albicans P5 mutant to MIC for Candida albicans SC5314. The procedure, abridged: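 The ratio is the P5 MIC divided by the SC5314 MIC, with both MICs obtained by standard broth macrodilution (NCCLS M27-A yeast reference method) and read at 24 h and 48 h. P5 is a petite mutant of SC5314 with uncoupled oxidative phosphorylation.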

A word on the MIC: it is the smallest concentration in the dilution series that meets the test's criterion for growth inhibition. A high value points to a need for much substance. Take `C[C@@H]1[C@H](O)[C@@H](C)/C=C/C=C/C=C/C=C/C=C/C=C/C=C/[C@H](O[C@@H]2O[C@H](C)[C@@H](O)[C@H](N)[C@@H]2O)C[C@@H]2O[C@](O)(C[C@@H](O)C[C@@H](O)[C@H](O)CC[C@@H](O)C[C@@H](O)CC(=O)O[C@H]1C)C[C@H](O)[C@H]2C(=O)O` [AMPHOTERICIN B]: the MIC is 0.06 µg/mL (≈ 0.0649 µM) in the test with Candida albicans [1], 0.06 µg/mL (≈ 0.0649 µM) against Candida albicans [2], 0.125 µg/mL (≈ 0.135 µM) in the test on Candida albicans [3] and 0.125 µg/mL (≈ 0.135 µM) with Candida albicans [4].
In the case of `CCCCNC(=O)n1c(NC(=O)OC)nc2ccccc21` [BENOMYL], the MIC against Candida albicans [1], with Candida albicans [2], in the test on Candida albicans [3] and against Candida albicans [4] was 20 µg/mL (≈ 68.9 µM) throughout.
With `C[C@H]1CCC/C=C/[C@@H]2C[C@H](O)C[C@H]2[C@H](O)/C=C/C(=O)O1` [BREFELDIN A], the minimum inhibitory concentration (MIC) turned out to be 4 µg/mL (≈ 14.3 µM) against Candida albicans [1], 16 µg/mL (≈ 57.1 µM) against Candida albicans [2], 8 µg/mL (≈ 28.5 µM) against Candida albicans [3] and 32 µg/mL (≈ 114 µM) with Candida albicans [4].
`C/C=C/C/C=C/CCC(=O)[C@H]1O[C@H]1C(N)=O` [CERULENIN]: the MIC against Candida albicans [1] was 2 µg/mL (≈ 8.96 µM); in the test with Candida albicans [2], 4 µg/mL (≈ 17.9 µM); in the test with Candida albicans [3], 2 µg/mL (≈ 8.96 µM); in the test on Candida albicans [4] it was 8 µg/mL (≈ 35.8 µM).
On to `C[C@@H]1C[C@@H]([C@H](O)CC2CC(=O)NC(=O)C2)C(=O)[C@@H](C)C1` [CYCLOHEXIMIDE], for which the MIC is 400 µg/mL (≈ 1420 µM) with Candida albicans [1], 400 µg/mL (≈ 1420 µM) with Candida albicans [2], 400 µg/mL (≈ 1420 µM) with Candida albicans [3] and 800 µg/mL (≈ 2840 µM) with Candida albicans [4].
Turning to `OC(Cn1cncn1)(Cn1cncn1)c1ccc(F)cc1F` [FLUCONAZOLE], the MIC against Candida albicans [1] was 0.125 µg/mL (≈ 0.408 µM); against Candida albicans [2] it was 1 µg/mL (≈ 3.27 µM); against Candida albicans [3], 0.125 µg/mL (≈ 0.408 µM); with Candida albicans [4] it was 1 µg/mL (≈ 3.27 µM). Also, the Ratio with Candida albicans [5] was 8.
As for `CN(C)c1ccc(C(=C2C=CC(=[N+](C)C)C=C2)c2ccc(N(C)C)cc2)cc1.[Cl-]` [GENTIAN VIOLET], the MIC in the test on Candida albicans [1] came out at 0.2 µg/mL; against Candida albicans [2], 0.2 µg/mL; against Candida albicans [3], 0.4 µg/mL; against Candida albicans [4] it was 0.4 µg/mL.
On to `CCC(C)n1ncn(-c2ccc(N3CCN(c4ccc(OC[C@H]5CO[C@](Cn6cncn6)(c6ccc(Cl)cc6Cl)O5)cc4)CC3)cc2)c1=O` (stereo not given in full) [ITRACONAZOLE], for which the minimal inhibitory concentration (MIC) in the test on Candida albicans [1], with Candida albicans [2], in the test on Candida albicans [3] and in the test on Candida albicans [4] was 0.016 µg/mL (≈ 0.0227 µM) each time.
For the compound `CC(=O)N1CCN(c2ccc(OC[C@H]3CO[C@](Cn4ccnc4)(c4ccc(Cl)cc4Cl)O3)cc2)CC1` [KETOCONAZOLE], the MIC against Candida albicans [1], against Candida albicans [2], in the test on Candida albicans [3] and in the test with Candida albicans [4] was 0.064 µg/mL (≈ 0.12 µM) throughout.
As to `CC/N=c1\cc2oc3cc(NCC)c(C)cc3c(-c3ccccc3C(=O)OCC)c-2cc1C.Cl` [RHODAMINE 6G HYDROCHLORIDE], the minimum inhibitory concentration (MIC) in the test on Candida albicans [1], against Candida albicans [2], in the test on Candida albicans [3] and in the test with Candida albicans [4] was 8 µg/mL in each case.
`Cc1cc(C)nc(NC(=O)NS(=O)(=O)c2ccccc2C(=O)O)n1` [SULFOMETURON]: the minimal inhibitory concentration (MIC) against Candida albicans [1], against Candida albicans [2], with Candida albicans [3] and in the test with Candida albicans [4] was 10 µg/mL (≈ 28.5 µM) in each case.
As to `C[C@@H](c1ncncc1F)[C@](O)(Cn1cncn1)c1ccc(F)cc1F` [VORICONAZOLE], the minimum inhibitory concentration (MIC) against Candida albicans [1] came to 0.004 µg/mL (≈ 0.0115 µM); in the test on Candida albicans [2] it was 0.032 µg/mL (≈ 0.0916 µM); with Candida albicans [3] it was 0.004 µg/mL (≈ 0.0115 µM); against Candida albicans [4] it was 0.032 µg/mL (≈ 0.0916 µM). The Ratio in the test on Candida albicans [5] is recorded as 8.

Values taken from ChEMBL document CHEMBL1145483, “A Candida albicans petite mutant strain with uncoupled oxidative phosphorylation overexpresses MDR1 and has diminished susceptibility to fluconazole and voriconazole” (2007).
